Data on 3 molecules can be found in ChEMBL document CHEMBL3244145, “Synthesis and quantitative structure--activity relationships of some antibacterial 3-formylrifamycin SV N-(4-substituted phenyl)piperazinoacethydrazones” (J Med Chem, 1978).

In series [1] the test system is Staphylococcus aureus. As to the kind of experiment: Antimicrobial activity against Staphylococcus aureus 11 by serial dilution method. The format is functional. To be noted: for MIC: Staphylococcus aureus, 11.
Series [2] has as its system Bacillus subtilis. As to the kind of experiment: Antimicrobial activity against Bacillus subtilis 104 by serial dilution method. The format is functional. To be noted: for MIC: Bacillus subtilis, 104.
Series [3] relates to L929. Kind of series: Cytotoxicity against mouse L929 cells by microscopic analysis. The format is cell-based.
The subject of series [4] is Mycobacterium tuberculosis. As to the kind of experiment: Antimicrobial activity against Mycobacterium tuberculosis H37Rv by agar dilution method. The class given is functional. To be noted: for MIC: Mycobacterium tuberculosis, H37Rv. Summed up:
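Agar dilution: the hydrazone is dissolved in warm Middlebrook agar and serially diluted into two quadrants of a quartered dish, with two drug-free quadrants. After cooling, 0.1 mL of M. tuberculosis suspension (McFarland no. 1, set spectrophotometrically) is inoculated. Plates are incubated 14 days at 37 °C under 5% CO2 and scored for colonies. Run in duplicate.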

The subject of series [5] is Clostridium perfringens. Kind of series: Antimicrobial activity against Clostridium perfringens 2 by serial dilution method. The class given is functional. To be noted: for MIC: Clostridium perfringens, 2. In outline:
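Broth MICs were determined by serial dilution of the hydrazones, run in triplicate. Where results differed, the standard deviation of the three determinations is reported.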

Series [6] deals with Mycolicibacterium phlei. Kind of series: Antimicrobial activity against Mycobacterium phlei 111 by serial dilution method. The class given is functional. To be noted: for MIC: Mycolicibacterium phlei, 111.
Series [7] concerns Vaccinia virus. As to the kind of experiment: Antiviral activity against Vaccinia virus infected in L929 cells assessed as reduction in plaque formation after 3 to 4 days by crystal violet staining method. The class given is functional, organism-based. To be noted: Orthopoxvirus vaccinia.

Values after ≈ are worked out from the molar mass of the structure shown. Active and inactive are the calls of the source. No cut-off for these calls is given here.

Consider `CO[C@H]1/C=C/O[C@@]2(C)Oc3c(C)c(O)c4c(O)c(c(/C=N/NC(=O)CN5CCN(c6ccc(NC(C)=O)cc6)CC5)c(O)c4c3C2=O)NC(=O)/C(C)=C\C=C\[C@H](C)[C@H](O)[C@@H](C)[C@@H](O)[C@@H](C)[C@H](OC(C)=O)[C@@H]1C`, for which the “log(1/C)” value in series [1] was found to be 7.22; in series [2] it was 4.92; in series [4], 4.74; in series [5], 8; in series [6] it was 4.59. Further, the minimal inhibitory concentration (MIC) in series [1] was determined as 0.06 µg/mL (≈ 0.0601 µM); in series [2] it was 12 µg/mL (≈ 12 µM); in series [4], 18 µg/mL (≈ 18 µM); in series [5] it was 0.01 µg/mL (≈ 0.01 µM); in series [6], 31 µg/mL (≈ 31 µM). Besides, the Activity entry in series [3] is “Toxic”. In addition, the result in series [7] was inactive.

Take `CO[C@H]1/C=C/O[C@@]2(C)Oc3c(C)c(O)c4c(O)c(c(/C=N/NC(=O)CN5CCN(c6ccccc6)CC5)c(O)c4c3C2=O)NC(=O)/C(C)=C\C=C\[C@H](C)[C@H](O)[C@@H](C)[C@@H](O)[C@@H](C)[C@H](OC(C)=O)[C@@H]1C`: the “log(1/C)” value was found to be 7.22 in series [1]; 5.24 in series [2]; 5.03 in series [4]; 8.13 in series [5]; 5.12 in series [6]. The MIC amounted to 0.057 µg/mL (≈ 0.0605 µM) in series [1]; 5.4 µg/mL (≈ 5.73 µM) in series [2]; 8.7 µg/mL (≈ 9.23 µM) in series [4]; 0.007 µg/mL (≈ 0.00743 µM) in series [5]; 7.13 µg/mL (≈ 7.57 µM) in series [6]. The Activity entry in series [3] is listed as “Toxic”. Further, the outcome in series [7] was inactive.

Take `CCc1ccc(N2CCN(CC(=O)N/N=C/c3c4c(O)c5c(O)c(C)c6c(c5c3O)C(=O)[C@@](C)(O/C=C/[C@H](OC)[C@@H](C)[C@@H](OC(C)=O)[C@H](C)[C@H](O)[C@H](C)[C@@H](O)[C@@H](C)/C=C/C=C(/C)C(=O)N4)O6)CC2)cc1`: the “log(1/C)” value in series [1] is on record as 7.57; in series [2], 5.25; in series [4] it was 4.72; in series [5] it was 8.51; in series [6] it was 5.16. Besides, the MIC in series [1] is 0.026 µg/mL (≈ 0.0268 µM); in series [2] it was 5.5 µg/mL (≈ 5.67 µM); in series [4], 18.6 µg/mL (≈ 19.2 µM); in series [5], 0.003 µg/mL (≈ 0.00309 µM); in series [6], 6.75 µg/mL (≈ 6.96 µM). Besides, the Activity entry in series [3] is “Toxic”. Also, in series [7], the result was inactive.
